High-throughput results (PubChem BioAssay)
Most compounds without a hit are left out; they make up all but 2% or so of the library.
TWEAK-Fn14 inh – inhibitors of TWEAK-Fn14 signaling, primary screen, luciferase reporter cells, uHTS. TWEAK-stimulated Fn14 reporter cells, luciferase luminescence, 8 h. inhibition, % at 10 µM. 360,000 compounds, 2% hits; in the data active = inhibition above about 50%
TROY signal inh – inhibitors of TROY-driven NF-kB signaling, primary screen, Q293 LMP1-TROYcd cells, NF-kB luciferase, uHTS | Q293 LMP1-TROYcd NF-kB luciferase reporter, 4 h | inhibition, % at 10 µM | 360,000 compounds, 0.98% hits;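 active = compounds whose plate-normalised and pattern-corrected inhibition of the luciferase reporter signal at the single screening dose is 50% or more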
LGR2 inh – inhibitors of bursicon-induced LGR2 CRE-luciferase signal, primary screen, cell-based, HEK293, CRE-luciferase reporter, bursicon stimulation; Drosophila bursicon receptor LGR2 (rickets); bursicon-stimulated, 4 h; inhibition, % at 9.99 µM; 380,000 compounds, 0.35% hits;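 active = drop in luminescence signal, shown as inhibition above about 50% in the replicate tests, limit read from the data, passing the limit was not always enough; inconclusive = probably only some replicates passing the limit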;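 note: agonist challenge used bursicon conditioned medium at about half maximal strength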
Xi reactivation – activators of inactive X chromosome reactivation, primary screen, imaging, XiGFP fibroblasts, GFP high-content imaging, set 2; activation, % at 7.58 µM; AID 743238, 2013; XiGFP mouse fibroblasts, % GFP-positive cells imaging, 3 d; cells co-treated with 5-aza-dC sensitizer; scaled so ellipticine positive control = 100%; 360,000 compounds, 0.055% hits;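 active = mean normalized replicate activation at least 10% and every replicate at or above 10%; inconclusive = only one of the two criteria met; inactive = mean below 10% and not all replicates reach 10%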;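 note: 0% = median of on-plate neutral control wells and 100% = ellipticine 6 µM median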
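System: 68-5-11 XiGFP fibroblast line | Buffer or medium: DMEM containing 5-aza-dC | Compound: Single point | Times: Compounds 3 days, fix/stain 15 min at room temperature | Benchmarks: Positive control ellipticine, 6 µM final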
CaV13 FRET inh – Primary screen for inhibitors of IQ motif and Ca2+-dependent inactivation inhibitor domain binding in CACNA1D, Förster resonance energy transfer in living cells, …. 340,000 compounds, 0.098% hits. HEK cells, CFP/YFP FRET ICDI-IQ, plate reader, 10 min; percent FRET-ratio fall versus neutral wells. AID 743397. inhibition, % at 12.3 µM;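 active = mean replicate inhibition of at least 30% and at least 1% of replicates passing that level; inconclusive = only one of the two criteria is met; inactive = neither criterion is met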;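 note: 0% = median of the neutral control wells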
* marks the source's active call; other numbers are inactive results; ? = inconclusive; . = no result given.

SMILES	TWEAK-Fn14 inh	TROY signal inh	LGR2 inh	Xi reactivation	CaV13 FRET inh
CC1(c2nnnn2-c2ccc3c(c2)OCCO3)CCC(=O)N1C1CCN(Cc2ccccc2)CC1 (configuration not stated)	80*	50	8	0	-7
CCCNC(=O)N1[C@@H]2c3cccc(=O)n3C[C@H]1[C@H](CO)[C@H]2C(=O)N1CCC(Cc2ccccc2)CC1	.	.	0	0	.
CCNc1nc(N)nc(-c2cc(Cl)ccc2O)n1	64*	1	.	.	.
Cc1ccc(NC(=O)c2cnn(-c3ccccc3)c2C)cc1C	85*	63*	85*	0	-4
CN1[C@@H]2c3ccc(-c4ccncc4)c(=O)n3C[C@H]1[C@H](CO)[C@H]2C(=O)NCCc1ccccc1	.	.	-17	0	.
c1ccc(-c2noc(C3CCC3)n2)nc1	1	-8	-16	0	-13
COCC(=O)N1CC2(C1)CN(Cc1cc(F)ccc1F)[C@H](CO)c1[nH]c3cc(OC)ccc3c12	.	.	-2	0	.
Cc1ccc(SCc2cc(=O)[nH]c(SCC(=O)Nc3cc(Cl)ccc3Cl)n2)cc1	-12	59*	0	0	-6
COC(=O)c1sccc1N/N=C/c1ccc(OC)c(OC)c1OC	-54	-57	-27	1	-3
Cn1nnnc1Sc1ncnc2scc(-c3cccc(S(C)(=O)=O)c3)c12	61*	27	85*	0	-5
Cc1ccc(S(=O)(=O)NCC(=O)OCc2cc(=O)oc3cc(C)ccc23)cc1	7	2	-5	1	-3
CC(OC(=O)c1ccc(S(C)(=O)=O)c([N+](=O)[O-])c1)C(=O)NC1C2CC3CC(C2)CC1C3 (configuration not stated)	102*	49	8	0	-6
O=C(CC1CC1)N1CC[C@@H]2[C@H]1c1cc(-c3cccc(F)c3)ccc1N[C@@H]2CO	.	.	-4	1	.
Cn1cnnc1Sc1nc([N+](=O)[O-])nn1C	-9	-4	-9	0	8
O=C(CN1C(=O)c2ccccc2S1(=O)=O)c1ccc(F)c(F)c1	91*	72*	65*	0	.
CC(=O)Nc1ccc(-c2csc(NC(=O)C3CC(=O)N(c4ccc5c(c4)OCCO5)C3)n2)cc1 (configuration not stated)	14	39	15	1	-5
O=[N+]([O-])c1ccc(-c2c(O)c3ccccc3c3nc4ccccc4nc23)cc1	22	54*	1	0	-3
O=C(Nc1ccccc1)C1=C[C@H](C2CCCCC2)C[C@H](OCCCCO)O1	57*	67*	-42	0	-4
O=C(Nc1c(F)cccc1F)c1cnc(N2CCN(c3ccccn3)CC2)c2ccccc12	60*	36	.	.	-5
CCC(C(=O)Nc1ccc2c(c1)OCCO2)n1c(=O)[nH]c2ccccc2c1=O (configuration not stated)	76*	60*	7	0	-12
Cc1ccc2nc(CSc3nc(C)cc(C)c3C#N)[nH]c2c1	38	59*	.	.	-7
Cc1noc(C)c1NC(=O)Nc1ccc2c(c1)C(=O)N([C@H](C)CO)C[C@H](C)[C@H](CN(C)C(=O)Nc1ccc(F)cc1)OCCCC[C@H](C)O2	.	.	-10	0	.
CCc1ccc2c(c1)C(=O)CCC2	19	-7	-18	0	-5
O=C(C[C@@H]1CC[C@@H]2[C@H](COC[C@@H](O)CN2C(=O)c2ccc3c(c2)OCO3)O1)NC1CCCC1	.	.	-12	0	.
O=C(CN1c2ccccc2Sc2ccccc21)NNC(=O)Nc1ccc(Cl)cc1	11	31	.	0	-17
SMILES	TWEAK-Fn14 inh	TROY signal inh	LGR2 inh	Xi reactivation	CaV13 FRET inh
Clc1ccc(-n2nnnc2Sc2ncnc3sccc23)cc1	75*	70*	46	.	0
Cc1ccc(S(=O)(=O)NC(CC(C)C)C(=O)NCC(c2ccco2)N2CCCCC2)cc1 (configuration not stated)	104*	88*	.	.	.
CCC(C)(C)NC(=O)C(c1ccc(C)cc1)N(Cc1cccs1)C(=O)c1ccc2c(c1)OCCO2 (configuration not stated)	88*	55*	.	.	.
COc1cc(N=Nc2ccc(Br)cc2)cc(C=O)c1O	87*	47	-1	0	-6
CN(c1ccccc1)c1ccc(/C=C/[N+](=O)[O-])cc1	103*	89*	102*	1	-12
COc1cccc(C#Cc2cnc3c(c2)C(=O)N([C@H](C)CO)C[C@H](C)[C@H](CN(C)C(=O)C2CCC2)O3)c1	.	.	11	0	.
N#Cc1c(N)n(CCOC(=O)c2cccc([N+](=O)[O-])c2)c2nc3ccccc3nc12	-7	23	.	.	-3
COc1cc(C(=O)OCC(C)=O)cc(NC(=O)c2ccco2)c1OC	-16	-6	-7	0	179*
O=C(Nc1ccc2nc3n(c(=O)c2c1)CCCCC3)c1cc([N+](=O)[O-])ccc1F	97*	85*	?	1	-4
CCOC(=O)N1C(=O)[C@@](c2ccc(Cl)cc2)(C(C)C)N1C(=O)OCC	76*	36	?	0	-7
COC(=O)c1cc(C(=O)c2cc(Cl)ccc2O)coc1=N	70*	4	22	0	-3
COc1ccc(NC(=O)c2sc3nc(C)nc(N4CCN(c5ccccn5)CC4)c3c2C)cc1Cl	2	6	1	1	-6
Cc1ccccc1C(=O)NNC(=O)c1cc(N)cc([N+](=O)[O-])c1	-15	57*	-22	0	-20
COc1ccc(NC(=O)C2=Cc3cccc(OC)c3OC2)cc1	-16	-41	-35	0	-5
NC(=O)c1ccc(NC(=O)CCc2nc3ccccc3s2)cc1	-11	-6	-25	0	-5
Cc1c(C(=O)NCc2ccc(Cl)c(Cl)c2)sc(=O)n1Cc1ccc(C(=O)N(C)C)cc1	20	24	9	1	15
CCOC(=O)c1[nH]c2ccccc2c1NC(=O)NC(C)C	6	2	12	0	-5
CCN(CC)c1ccc2cc(-c3nc4ccccc4[nH]3)c(=O)oc2c1	88*	73*	.	.	.
CCc1ccc(C(C(=O)NC2CCCC2)N(C(=O)/C=C/C(=O)Nc2cc(C)on2)c2ccccc2C)cc1 (configuration not stated)	56*	27	7	0	-5
CCOC(=O)C1=C[C@@H](C2CCCCC2)N(S(=O)(=O)c2ccc([N+](=O)[O-])cc2)[C@H]1c1ccccc1	75*	-9	8	0	-5
O=S(=O)(Nc1cccc2cccnc12)c1ccccc1	101*	29	3	1	-4
CCCNC(=O)C[C@@H]1C[C@H]2c3cc(NC(=O)NC4CCCC4)ccc3O[C@H]2[C@H](CO)O1	.	.	-19	0	.
Cc1sc2ncnc(N3CCC(C(=O)NNC(=O)COc4cccc(C(F)(F)F)c4)CC3)c2c1C	56*	50	-5	0	-2
O=C(/C=C/c1ccccc1)Nc1scc(-c2ccccc2)c1C(=O)O	52*	27	-10	0	-8
Cc1nn(-c2ccccc2)c(C)c1/C=N/NC(=O)c1cc(C(C)(C)C)[nH]n1	-1	-7	4	.	.
